The target in assay [1] is T1, Histone deacetylase-like amidohydrolase (Alcaligenes sp. (strain DSM 11172) (Bordetella sp. (strain FB188))) (UniProt Q70I53).
T1 sequence (whole entry): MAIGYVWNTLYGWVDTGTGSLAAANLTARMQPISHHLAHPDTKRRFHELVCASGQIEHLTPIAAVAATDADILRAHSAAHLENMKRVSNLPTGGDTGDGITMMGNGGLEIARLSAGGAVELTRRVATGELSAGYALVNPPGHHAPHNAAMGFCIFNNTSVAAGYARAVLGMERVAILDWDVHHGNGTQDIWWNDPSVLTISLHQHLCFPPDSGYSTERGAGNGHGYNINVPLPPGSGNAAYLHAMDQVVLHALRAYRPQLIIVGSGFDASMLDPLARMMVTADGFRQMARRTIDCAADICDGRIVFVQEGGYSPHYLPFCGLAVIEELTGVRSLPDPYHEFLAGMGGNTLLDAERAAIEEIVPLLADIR
The assay is described as follows: Inhibition of Bordetella sp. (strain FB188) N-terminus His-tagged HDAH expressed in Escherichia coli BL21 (DE3) up to 100 uM. Conditions: Alcaligenaceae bacterium FB188. Summed up:
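Recombinant N-terminal His6-tagged HDAH from Bordetella strain FB188, expressed in E. coli BL21, purified on zinc-loaded His-Trap column, eluted with 500 mM imidazole, dialyzed into assay buffer (>98% pure by SDS-PAGE). Tested directly against compounds; thiols generated in situ from disulfides with TCEP.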

For assay [2], the target named is DNA (cytosine-5)-methyltransferase 1 (Homo sapiens, UniProt P26358). The assay is described as follows: Inhibition of full length N-terminal His6-tagged human DNMT1 at 120 uM after 1 hr by fluorescence analysis. Summed up: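 Baculovirus-expressed DNMT1 (80 nM final) with SAM (10 μM final) and hemimethylated hairpin oligo (125 nM final) in MOPS buffer pH 6.5 with 1 mM DTT, 1 h room temperature. Stopped with Gla1 plus 125 μM SAH, developed 7 h; fluorescence Ex 485/Em 520 nm. Thiols made in situ by TCEP reduction; no SAM as full-inhibition control.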
Sequence of DNA (cytosine-5)-methyltransferase 1 (P26358 whole entry): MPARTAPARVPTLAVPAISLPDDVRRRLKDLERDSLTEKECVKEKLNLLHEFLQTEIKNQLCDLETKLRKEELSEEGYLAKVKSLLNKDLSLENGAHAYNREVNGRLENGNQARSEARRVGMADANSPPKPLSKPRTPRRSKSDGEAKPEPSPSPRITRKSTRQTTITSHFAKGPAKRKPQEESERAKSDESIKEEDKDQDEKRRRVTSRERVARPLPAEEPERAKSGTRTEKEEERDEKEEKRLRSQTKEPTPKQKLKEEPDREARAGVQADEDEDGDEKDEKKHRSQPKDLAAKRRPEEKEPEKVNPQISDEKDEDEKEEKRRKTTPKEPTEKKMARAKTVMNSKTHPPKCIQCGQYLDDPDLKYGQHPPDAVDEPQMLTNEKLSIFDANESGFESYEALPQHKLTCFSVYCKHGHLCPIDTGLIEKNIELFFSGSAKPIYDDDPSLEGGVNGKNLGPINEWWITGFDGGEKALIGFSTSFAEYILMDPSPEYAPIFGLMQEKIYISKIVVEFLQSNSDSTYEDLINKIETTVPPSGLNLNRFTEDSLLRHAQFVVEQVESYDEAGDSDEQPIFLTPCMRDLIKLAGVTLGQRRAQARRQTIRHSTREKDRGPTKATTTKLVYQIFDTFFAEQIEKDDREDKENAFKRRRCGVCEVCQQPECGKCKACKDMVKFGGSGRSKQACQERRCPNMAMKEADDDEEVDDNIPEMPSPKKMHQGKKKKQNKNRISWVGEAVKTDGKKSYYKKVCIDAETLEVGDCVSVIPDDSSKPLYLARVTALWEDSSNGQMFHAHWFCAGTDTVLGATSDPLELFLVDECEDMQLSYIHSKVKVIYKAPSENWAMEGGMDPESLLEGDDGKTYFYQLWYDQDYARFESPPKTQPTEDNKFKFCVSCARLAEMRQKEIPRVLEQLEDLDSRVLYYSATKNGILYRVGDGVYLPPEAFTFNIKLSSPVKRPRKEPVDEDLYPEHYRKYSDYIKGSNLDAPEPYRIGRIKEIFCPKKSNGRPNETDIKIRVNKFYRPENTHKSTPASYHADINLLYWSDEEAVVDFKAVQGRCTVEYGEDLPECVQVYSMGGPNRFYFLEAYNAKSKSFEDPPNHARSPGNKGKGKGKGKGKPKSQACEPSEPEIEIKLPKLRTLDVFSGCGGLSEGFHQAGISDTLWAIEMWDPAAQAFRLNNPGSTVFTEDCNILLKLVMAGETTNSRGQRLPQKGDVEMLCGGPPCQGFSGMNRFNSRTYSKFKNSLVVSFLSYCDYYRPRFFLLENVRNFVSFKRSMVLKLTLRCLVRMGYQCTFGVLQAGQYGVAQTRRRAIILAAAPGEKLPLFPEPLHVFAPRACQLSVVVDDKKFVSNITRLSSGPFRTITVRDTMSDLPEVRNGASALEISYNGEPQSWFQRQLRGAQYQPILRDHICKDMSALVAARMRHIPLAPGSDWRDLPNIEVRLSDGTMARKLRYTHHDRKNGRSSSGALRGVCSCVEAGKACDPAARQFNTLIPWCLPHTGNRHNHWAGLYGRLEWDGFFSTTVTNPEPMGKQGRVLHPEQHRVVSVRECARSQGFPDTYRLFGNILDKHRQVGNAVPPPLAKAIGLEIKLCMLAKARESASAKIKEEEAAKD

For assay [3], the target named is Histone deacetylase 1 (Homo sapiens, UniProt Q13547). Kind of assay: Inhibition of human recombinant HDAC1 using Boc-lys(Ac)-AMC as substrate preincubated for 20 mins with substrate measured after 60 mins by fluorescence analysis.
Sequence of Histone deacetylase 1 (Q13547 whole entry): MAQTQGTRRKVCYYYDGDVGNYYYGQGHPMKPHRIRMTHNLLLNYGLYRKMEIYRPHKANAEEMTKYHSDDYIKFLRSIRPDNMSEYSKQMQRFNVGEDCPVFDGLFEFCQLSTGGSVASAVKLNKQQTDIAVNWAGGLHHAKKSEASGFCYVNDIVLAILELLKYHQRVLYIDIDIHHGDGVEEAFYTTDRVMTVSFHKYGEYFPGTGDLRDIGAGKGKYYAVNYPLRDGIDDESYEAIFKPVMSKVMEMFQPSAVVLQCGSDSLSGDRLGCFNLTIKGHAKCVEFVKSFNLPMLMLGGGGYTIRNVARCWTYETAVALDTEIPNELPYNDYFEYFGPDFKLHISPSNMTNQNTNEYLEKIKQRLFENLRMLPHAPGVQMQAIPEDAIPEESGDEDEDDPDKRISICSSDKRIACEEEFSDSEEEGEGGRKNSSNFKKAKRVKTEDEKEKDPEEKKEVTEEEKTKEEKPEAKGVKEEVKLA
Assay [4] addresses T2, Protein deacetylase HDAC6 (Homo sapiens, UniProt Q9UBN7).
T2 sequence (Q9UBN7 whole entry): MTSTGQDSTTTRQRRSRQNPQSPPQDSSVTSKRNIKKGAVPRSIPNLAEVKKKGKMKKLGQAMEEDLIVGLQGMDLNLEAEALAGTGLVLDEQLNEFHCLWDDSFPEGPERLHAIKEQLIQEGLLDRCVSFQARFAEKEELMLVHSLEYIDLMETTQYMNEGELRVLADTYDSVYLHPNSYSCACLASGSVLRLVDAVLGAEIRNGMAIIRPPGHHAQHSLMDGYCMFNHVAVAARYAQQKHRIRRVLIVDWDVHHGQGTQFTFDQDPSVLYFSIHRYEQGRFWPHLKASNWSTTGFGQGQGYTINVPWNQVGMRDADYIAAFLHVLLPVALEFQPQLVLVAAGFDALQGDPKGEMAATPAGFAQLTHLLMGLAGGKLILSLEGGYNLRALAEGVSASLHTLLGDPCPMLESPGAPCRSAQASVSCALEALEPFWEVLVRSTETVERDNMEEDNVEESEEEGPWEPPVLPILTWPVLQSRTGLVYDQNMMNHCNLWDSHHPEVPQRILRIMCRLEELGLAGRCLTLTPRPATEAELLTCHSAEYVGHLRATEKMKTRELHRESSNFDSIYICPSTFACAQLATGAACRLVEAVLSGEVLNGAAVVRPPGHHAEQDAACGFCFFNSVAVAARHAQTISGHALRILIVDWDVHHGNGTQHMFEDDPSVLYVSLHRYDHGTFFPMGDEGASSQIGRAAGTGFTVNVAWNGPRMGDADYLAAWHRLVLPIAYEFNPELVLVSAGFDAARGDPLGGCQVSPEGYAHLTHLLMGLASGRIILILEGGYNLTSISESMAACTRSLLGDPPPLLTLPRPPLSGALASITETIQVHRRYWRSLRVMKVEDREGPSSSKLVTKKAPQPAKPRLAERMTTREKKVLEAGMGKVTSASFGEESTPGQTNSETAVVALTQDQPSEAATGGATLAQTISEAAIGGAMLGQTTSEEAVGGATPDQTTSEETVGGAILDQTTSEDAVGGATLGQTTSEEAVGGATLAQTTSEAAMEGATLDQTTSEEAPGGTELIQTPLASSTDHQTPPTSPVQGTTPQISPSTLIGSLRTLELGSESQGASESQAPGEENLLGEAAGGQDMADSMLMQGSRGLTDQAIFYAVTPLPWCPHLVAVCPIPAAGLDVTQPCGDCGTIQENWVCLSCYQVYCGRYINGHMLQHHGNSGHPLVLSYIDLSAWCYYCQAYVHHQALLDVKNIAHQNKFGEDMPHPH
The assay is described as follows: Inhibition of human recombinant HDAC6 using Boc-lys(Ac)-AMC as substrate preincubated for 20 mins with substrate measured after 60 mins by fluorescence analysis.

The source made the active and inactive calls.

`CSc1ccc(C/C(=N\O)C(=O)NCCSSCCNC(=O)/C(Cc2ccc(SC)c(Br)c2)=N/O)cc1Br`: the inhibition result in assay [1] was “inactive”.
Consider `CO/N=C(\Cc1ccc(OC)c(Br)c1)C(=O)NCCS`, for which the inhibition entry in assay [2] and in assay [1] was “inactive” each time. The half-inhibitory concentration (IC50) (as a rule, the point on the concentration scale where inhibition reaches its midpoint) in assay [3] was found to be 15 nM; in assay [4], 2700 nM.
For `O=C(NCCS)/C(Cc1ccc(O)cc1)=N/O`, the inhibition result in assay [2] and in assay [1] was “inactive” each time. The values for the half-inhibitory concentration (IC50) in assay [3] and in assay [4] were 4 nM and 1700 nM, respectively.
As to `COc1ccc(C/C(=N\N)C(=O)NCCS)cc1Br`, the figures for the concentration for half-maximal inhibition (IC50) in assay [3] and in assay [4] were 6 nM and 320 nM, respectively. In assay [1], the inhibition result is “inactive”.
Turning to `COc1ccc(C/C(=N\N)C(=O)NCCSC)cc1Br`, the results for the half-inhibitory concentration (IC50) in assay [3] and in assay [4] were 12600 nM and over 50000 nM, respectively. In assay [1], the inhibition entry is “inactive”.
For the molecule `COc1cc(C/C(=N\O)C(=O)NCCSSCCNC(=O)/C(Cc2ccc(SC)c(OC)c2)=N/O)ccc1SC`, the inhibition entry in assay [1] was “inactive”.
Regarding `O=C(NCCS)/C(Cc1cccc([N+](=O)[O-])c1)=N/O`, the inhibition result in assay [2] and in assay [1] was “inactive” in each case. Also, the 50% inhibitory concentration (IC50) in assay [3] stood at 1 nM; in assay [4] it was 1200 nM.
For the molecule `O=C(NCCCSCCNC(=O)/C(Cc1ccc(O)c(Br)c1)=N/O)/C(Cc1ccc(O)c(Br)c1)=N/O`, the inhibition entry in assay [2] and in assay [1] was “inactive” throughout.
On to `O=C(NCCSSCCNC(=O)/C(Cc1ccc(F)cc1)=N/O)/C(Cc1ccc(F)cc1)=N/O`, for which the inhibition entry in assay [1] was “inactive”.
In the case of `COc1ccc(C/C(=N\O)C(=O)NCCS)cc1OC`, the inhibition result in assay [2] and in assay [1] was “inactive” throughout. For the same molecule, the half-inhibitory concentration (IC50) is 3 nM in assay [3] and 2700 nM in assay [4].
Take `CN(C)c1ccc(C/C(=N\O)C(=O)NCCSSCCNC(=O)/C(Cc2ccc(N(C)C)cc2)=N/O)cc1`: in assay [1], the inhibition entry is “inactive”.
For `O=C(NCCSSCCNC(=O)/C(Cc1ccc(O)cc1)=N/O)/C(Cc1ccc(O)cc1)=N/O`, the inhibition entry in assay [1] is “inactive”.
As for `COc1ccc(C/C(=N\O)C(=O)NCCSC)cc1Br`, the IC50 is 23300 nM in assay [3] and over 50000 nM in assay [4].
On to `COc1ccc(C/C(=N\O)C(=O)NCCS)cc1I`, for which the inhibition entry in assay [2] and in assay [1] was “inactive” throughout. The IC50 in assay [3] was found to be 1 nM; in assay [4], 240 nM.
On to `O=C(NCCS)/C(Cc1cc(Br)cc([N+](=O)[O-])c1)=N/O`, for which the inhibition result in assay [2] and in assay [1] was “inactive” each time. Also, the values for the 50% inhibitory concentration (IC50) in assay [3] and in assay [4] were 5 nM and 740 nM, respectively.
Turning to `COc1cc(C/C(=N\O)C(=O)NCCS)cc(I)c1OC`, the inhibition entry in assay [2] and in assay [1] was “inactive” each time. The IC50 in assay [3] amounted to 1 nM; in assay [4], 270 nM.
In the case of `COc1ccc(CC(=O)C(=O)NCCSSCCNC(=O)C(=O)Cc2ccc(OC)c(Br)c2)cc1Br`, the concentration for half-maximal inhibition (IC50) worked out at 9000 nM in assay [3] and 8000 nM in assay [4]. Also, the inhibition result in assay [1] is “inactive”.
For the molecule `O=C(NCCSSCCNC(=O)/C(Cc1cc(Br)cc([N+](=O)[O-])c1)=N/O)/C(Cc1cc(Br)cc([N+](=O)[O-])c1)=N/O`, the inhibition entry in assay [1] is “inactive”.
As to `COc1cc(C/C(=N\O)C(=O)NCCSSCCNC(=O)/C(Cc2cc(I)c(OC)c(OC)c2)=N/O)cc(I)c1OC`, the inhibition result in assay [1] is “inactive”.
Turning to `CN(C)c1ccc(C/C(=N\O)C(=O)NCCS)cc1`, the inhibition result in assay [2] and in assay [1] was “inactive” in each case. Moreover, the IC50 in assay [3] amounted to 1 nM; in assay [4] it was 2300 nM.
With `COc1ccc(C/C(=N\O)C(=O)NCCSSCCNC(=O)/C(Cc2ccc(OC)c(I)c2)=N/O)cc1I`, the inhibition entry in assay [1] is “inactive”.
As to `COc1ccc(CC(=O)C(=O)NCCSC)cc1Br`, the concentration for half-maximal inhibition (IC50) in assay [3] and in assay [4] was over 50000 nM in each case. In addition, the inhibition result in assay [1] was “inactive”.
For the molecule `COc1ccc(C/C(=N\O)C(=O)NCCSSCCNC(=O)/C(Cc2ccc(OC)c(Br)c2)=N/O)cc1Br`, the half-maximal inhibitory concentration (IC50) in assay [3] was 43 nM; in assay [4], 2000 nM.
Turning to `O=C(NCCS)/C(Cc1ccc(F)cc1)=N/O`, the inhibition result in assay [2] and in assay [1] was “inactive” in each case. Also, the half-maximal inhibitory concentration (IC50) worked out at 7 nM in assay [3] and 2900 nM in assay [4].
Regarding `CN(C)c1ccc(C/C(=N\O)C(=O)NCCS)cc1Br`, the inhibition result in assay [2] and in assay [1] was “inactive” each time. Further, the half-inhibitory concentration (IC50) is 4 nM in assay [3] and 700 nM in assay [4].
As to `CN(C)c1ccc(C/C(=N\O)C(=O)NCCSSCCNC(=O)/C(Cc2ccc(N(C)C)c(Br)c2)=N/O)cc1Br`, in assay [1], the inhibition result was “inactive”.
`CSc1ccc(C/C(=N\O)C(=O)NCCSSCCNC(=O)/C(Cc2ccc(SC)cc2)=N/O)cc1`: the inhibition result in assay [1] is “inactive”.
For `CO/N=C(\Cc1ccc(OC)c(Br)c1)C(=O)NCCSC`, the IC50 in assay [3] and in assay [4] was over 50000 nM in each case. Also, the inhibition result in assay [1] was “inactive”.
Consider `O=C(NCCCCCCNC(=O)/C(Cc1ccc(O)c(Br)c1)=N/O)/C(Cc1ccc(O)c(Br)c1)=N/O`, for which the inhibition result in assay [2] and in assay [1] was “inactive” in each case.
For `O=C(CCc1ccc(O)c(Br)c1)NCCSSCCNC(=O)CCc1ccc(O)c(Br)c1`, the IC50 in assay [3] was over 50000 nM; in assay [4], 20200 nM. The inhibition entry in assay [1] was “inactive”.
The matching figures for `COc1ccc(CC(=O)C(=O)NCCS)cc1Br`: 1100 nM, 250 nM and “inactive”.
`CO/N=C(\Cc1ccc(OC)c(Br)c1)C(=O)NCCSSCCNC(=O)/C(Cc1ccc(OC)c(Br)c1)=N/OC`: the IC50 is 220 nM in assay [3] and over 50000 nM in assay [4]. The inhibition result in assay [1] is “inactive”.
For `COc1ccc(C/C(=N\N)C(=O)NCCSSCCNC(=O)/C(Cc2ccc(OC)c(Br)c2)=N/N)cc1Br`, the IC50 is 3000 nM in assay [3] and over 50000 nM in assay [4]. In assay [1], the inhibition entry is “inactive”.
Take `O=C(NCCSSCCNC(=O)/C(Cc1cc(Br)c(O)c(Br)c1)=N/O)/C(Cc1cc(Br)c(O)c(Br)c1)=N/O`: in assay [1], the inhibition entry is “inactive”.
As to `O=C(NCCSSCCNC(=O)/C(Cc1cccc([N+](=O)[O-])c1)=N/O)/C(Cc1cccc([N+](=O)[O-])c1)=N/O`, the inhibition result in assay [1] was “inactive”.
Take `COc1ccc(C/C(=N\O)C(=O)NCCSSCCNC(=O)/C(Cc2ccc(OC)c(OC)c2)=N/O)cc1OC`: in assay [1], the inhibition entry was “inactive”.
For `COc1cc(C/C(=N\O)C(=O)NCCS)ccc1SC`, the half-inhibitory concentration (IC50) in assay [3] turned out to be 0.6 nM; in assay [4], 1400 nM. In assay [1], the inhibition result is “inactive”.

The values are drawn from ChEMBL document CHEMBL2046381, “Defining the mechanism of action and enzymatic selectivity of psammaplin A against its epigenetic targets” (J Med Chem, 2012).
